Bioassay records as filed in PubChem BioAssay.
An excerpt weighted towards active compounds, which were near 2.2% of everything screened.
miR-122 sensor: miR-122 inhibition in Huh7 cells; actives 0.3% (n = 340,000); AID 602342; activation (reporter increase), % at 12.5 µM; Huh7 miR-122 Renilla luciferase sensor, 48 h; neutral wells = 0, positive control = 100;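 active = mean replicate activation score at least 90 and every replicate individually at or above 90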;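 also: higher luciferase means less miR-122 activity so hits act as miR-122 inhibitors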
NR2E3 ag-1: NR2E3 (human) agonism | inhibition of corepressor binding, % at 4.78 µM | actives 0.12% (n = 320,000) | GST-NR2E3/biotin-RetCOR TR-FRET, 1536-well | Q9Y5X4;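 active = percent inhibition above the cutoff of mean plus 3 SD of all tested compounds, set per screening campaign, cut at about 20% in these data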;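 also: 0% = DMSO wells and 100% = biotin wells as full block of FRET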
Target sequence (Q9Y5X4 whole entry, looked up): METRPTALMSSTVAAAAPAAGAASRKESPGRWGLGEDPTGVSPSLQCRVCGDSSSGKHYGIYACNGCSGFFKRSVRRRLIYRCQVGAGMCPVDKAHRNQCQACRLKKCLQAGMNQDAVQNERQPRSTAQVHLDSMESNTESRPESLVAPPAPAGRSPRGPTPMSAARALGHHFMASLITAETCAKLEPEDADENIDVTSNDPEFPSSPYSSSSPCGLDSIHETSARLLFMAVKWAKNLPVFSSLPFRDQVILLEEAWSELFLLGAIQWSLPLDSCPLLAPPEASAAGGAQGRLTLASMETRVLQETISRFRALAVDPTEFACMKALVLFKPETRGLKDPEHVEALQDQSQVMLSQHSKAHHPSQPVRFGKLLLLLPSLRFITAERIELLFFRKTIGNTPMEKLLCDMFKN
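Material: NR2E3–RetCOR corepressor complex / Amount: 1.35 nM GST-NR2E3 / Medium: Tris pH 7.5 / Compound: single nominal compound dose of 4.8 µM / Incubation: 5 h at 4 °C / Technique: TR-FRET, Eu(K)-anti-GST donor, streptavidin-D2 acceptor, ex 340, em 617/671 nm / Read-out basis: percent loss of FRET ratio relative to control wells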
697 NFkB inh: inhibitors of the PMA/ionomycin-induced NF-kB reporter in 697 B cells | 697 B-cell NF-kB luciferase reporter, 16 h | inhibition, % at 4 µM | actives 0.33% (n = 330,000); in the data active = inhibition above about 35%
NR2E3 ag-2: agonists of human NR2E3 nuclear receptor. inhibition of corepressor binding, % at 3.98 µM. actives 0.35% (n = 360,000). AID 602229. Q9Y5X4. CHO-S Gal4-NCOR/VP16-NR2E3 two-hybrid, luciferase;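 active = inhibition above the mean of all tested compounds plus 3 SD, cut at about 70% in these data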;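 also: 0% = DMSO with NR2E3 transfected cells and 100% = cells lacking NR2E3 construct; higher means lower luciferase signal from less NR2E3 corepressor binding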
FGF22 binding: binders of recombinant human FGF22 by thermal shift | SYPRO orange fluorescence; percent of sucrose octasulfate shift, DMSO zero | activity (Tm shift, normalised), % at 9.99 µM | actives 1.5% (n = 340,000) | AID 651658;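 active = mean Tm shift, scaled 0 neutral to 100 positive control, at about 1.3% or above, every replicate too, limit read from the data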
Jurkat NFkB inh: inhibitors of the PMA/ionomycin-induced NF-kB reporter in Jurkat cells. PMA/ionomycin-induced NF-kB luciferase reporter, luminescence. inhibition, % at 4 µM. actives 0.53% (n = 330,000); in the data active = inhibition above about 50%
NR2E3 ag conf: confirmation of human NR2E3 agonists | shares compounds with NR2E3 ag-2 | CHO-S mammalian two-hybrid NR2E3-NCOR, luciferase luminescence | inhibition, % at 3.98 µM | actives 51% (n = 2,300);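 active = average inhibition above a cutoff equal to the mean inhibition of all tested compounds plus one SD, cut at about 70% in these data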;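 also: 0% = DMSO in NR2E3 cells and 100% = DMSO in cells lacking NR2E3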
GAL4-VP16 luc: reduces GAL4-VP16 reporter signal in NR2E3 counterscreen. shares compounds with NR2E3 ag-2. CHO-S GAL4-VP16 luciferase reporter, luminescence. inhibition, % at 3.98 µM. actives 29% (n = 2,300). AID 624379;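 active = mean inhibition above a cutoff equal to the average over all tested compounds plus one standard deviation, cut at about 70% in these data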;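 also: luciferase from a UAS reporter driven by GAL4-VP16 transactivation; 0% = DMSO with VP16-transfected cells and 100% = DMSO with cells lacking VP16; higher means less reporter light so more repression of VP16 activity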
An asterisk follows results filed as active; / = no result shown; [ ] = another dose, or the depositor's remark.

SMILES	miR-122 sensor	NR2E3 ag-1	697 NFkB inh	NR2E3 ag-2	FGF22 binding	Jurkat NFkB inh	NR2E3 ag conf	GAL4-VP16 luc
CN(C)C(=O)c1ccc(-c2ccc3c(c2)[C@@H]2[C@@H](CCN2C(=O)c2cnccn2)[C@@H](CO)N3)cc1	-18.1[16.7 µM]	/	/	/	0.0	/	/	/
COc1ccc(S(=O)(=O)NCCc2ccc(F)cc2)cc1	42.3	-2.6	-3.9	5.1	/	2.8	/	/
C[C@H](CO)N1C[C@H](C)[C@@H](CN(C)Cc2ccc(C(=O)O)cc2)Oc2ccc(NC(=O)Cc3ccccc3)cc2C1=O	0.9[16.7 µM]	/	/	/	-0.3	/	/	/
CNC(=O)/C(C#N)=C1\SC(Cc2ccc(F)cc2)C(=O)N1c1ccccc1C (centres undefined)	-1.9	2.5	-41.5	-8.4	0.1	-24.1	/	/
CC(C)Cn1c(N)c(C(=O)COC(=O)/C=C/c2ccccc2)c(=O)n(C)c1=O	-8.6	6.9	-39.9	73.9*	-0.4	33.2	25.9	56.4
FC(F)(F)c1cccc(Cc2noc(CN3CCCC3)n2)c1	/	7.5	7.0	1.9	0.2	7.1	/	/
CCC(=O)Nc1ccc2c(c1)C(=O)N(C)C[C@@H](OC)[C@@H](C)CN(Cc1cccc(F)c1)[C@@H](C)CO2	/	/	/	/	-0.3	/	/	/
COCC(=O)Nc1ccc2c(c1)C(=O)N(C)[C@@H]1CC[C@H](CC(=O)NCC3CCCCC3)O[C@@H]1CO2	5.0[16.7 µM]	/	/	/	0.0	/	/	/
CN(C)C(=O)c1cccc(-c2ccc3c(c2)[C@H]2[C@H](CCN2C(=O)C2CCCCC2)[C@H](CO)N3)c1	6.7[16.7 µM]	/	/	/	/	/	/	/
CCCC(=O)N1CC2(CCN(Cc3nccs3)CC2)c2c([nH]c3cc(OC)ccc23)[C@H]1CO	/	/	/	/	0.0	/	/	/
Cn1nnnc1Sc1ncnc2scc(-c3cccc(Br)c3)c12	-6.3	/	-53.9	50.7	0.2	13.2	26.2	45.6
CCCOc1ccc(OCC(=O)c2[nH]c(C)c(C(C)=O)c2C)cc1	-6.4	3.0	-38.2	79.0*	0.1	11.8	93.9*	77.8*
CC(C)C(Sc1nc(-c2ccccc2)cc(-c2ccccc2)c1C#N)C(=O)O (centres undefined)	/	4.5	3.5	58.3	/	6.4	63.2	32.9
Cc1csc(NC(=O)c2ccc(Cn3nc(C)c(Br)c3C)o2)n1	-5.8	-1.9	-20.2	78.5*	-0.1	14.7	73.5*	62.0
O=S(=O)(/C(=C\c1ccc(C(F)(F)F)cc1)c1nc2ccccc2[nH]1)c1ccccc1	-19.0	/	/	91.3*	/	/	95.9*	-12.4
CCCCCCC[C@@H](C/C=C/CCC(=O)N(C)C/C(=C/Cl)C/C(=C\C(=O)N1C[C@H](O)CC1=O)OC)OC	-9.8	/	-25.2	62.0	-1.2	-6.1	62.0	52.7
Cc1cc(/C=C2\SC(=S)NC2=O)c(C)[nH]1	-11.5	-4.7	-8.4	-39.7	/	-7.9	/	/
COc1ccc(CNc2ncnc3sccc23)cc1	-11.1	3.8	0.3	93.6*	0.0	34.8	81.6*	62.6
CN(CC(=O)Nc1ccc(Cl)c(C(F)(F)F)c1)C(=O)c1ccc(N2CCOCC2)c([N+](=O)[O-])c1	/	-0.8	14.1	63.3	0.0	5.1	63.4	58.8
NC(=O)c1ccc(N2CCN(S(=O)(=O)c3cccs3)CC2)c([N+](=O)[O-])c1	-15.2	/	-8.3	81.9*	0.1	-16.6	94.8*	78.4*
COc1ccc(S(=O)(=O)N2CCCC2CNC(=O)C(=O)NCc2ccc3c(c2)OCO3)cc1 (centres undefined)	3.7	1.9	6.2	9.8	0.3	6.3	/	/
CO[C@H]1CN(C)C(=O)c2ccc(NC(C)=O)cc2OC[C@@H](C)N(C(=O)c2ccccc2)C[C@@H]1C	/	/	/	/	-0.2	/	/	/
O=C(NCc1cccnc1)/C(=C\c1ccc(-c2ccc(Br)cc2)o1)S(=O)(=O)c1ccccc1	/	3.7	15.1	93.4*	-0.3	19.6	43.2	11.0
COc1ccc(/C(C)=N/NC(=S)NCCc2ccccc2)c(O)c1	-2.8	2.2	-32.7	48.5	-0.4	-53.3	-17.7	-1.2
CCC(=O)Nc1ccc(F)c(Cl)c1	-2.9	2.4	21.5	-7.8	/	7.9	/	/
